Calls of active or inactive are those of the source. The calls are words filed in the database; no cut-off is given here.
Experiments:
[1] = test system: Pseudomonas aeruginosa; experiment: Antibiofilm activity against Pseudomonas aeruginosa clinical isolate 629 assessed as inhibition of biofilm formation at sub-inhibitory concentration incubated for 24 hrs by crystal violet staining based microtiter plate method; type: functional, organism-based
Outline: (§1)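 Washed overnight cultures in BM2 medium at 1 × 10^6 CFU/mL with 2-fold serial peptide dilutions in a U-bottom 96-well plate. Incubated 24 h at 37 °C without agitation. Unattached cells washed off, then 0.1% crystal violet stain read at 590 nm. No-bacteria blanks. Biomass expressed as % of untreated biofilm. At least three biological repeats.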

[2] = test system: Pseudomonas aeruginosa; experiment: Antibiofilm activity against Pseudomonas aeruginosa clinical isolate 25 assessed as inhibition of biofilm formation at sub-inhibitory concentration incubated for 24 hrs by crystal violet staining based microtiter plate method; type: functional, organism-based; outline: as §1
[3] = test system: Pseudomonas aeruginosa; experiment: Induction of biofilm degradation of Pseudomonas aeruginosa clinical isolate 629 at 50 uM incubated for 1 hr by crystal violet staining analysis relative to control; type: functional
Outline: (§2)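 Bacteria at 1 × 10^6 CFU/mL in BM2 grown static at 37 °C for 24 h to form biofilm. Wells rinsed of unattached cells, then exposed for 1 h to serial peptide dilutions (1.56–50 μM). Washed, stained with 0.1% crystal violet, A590 read. Biomass given as % of untreated biofilm; no-bacteria wells as blanks. At least three biological repeats.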

[4] = test system: Pseudomonas aeruginosa; experiment: Inhibition of biofilm formation of Pseudomonas aeruginosa clinical isolate 24 derived from cystic fibrosis patient sputum at 0.09 to 3.12 uM by crystal violet based staining analysis; type: functional, organism-based; details: dose 0.09-3.12 µM
Outline: (§3)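 CF patient sputum diluted 10-fold with BM2, bacteria added with serial peptide dilutions starting from the highest MIC per isolate. Inoculum suspension 1 × 10^6 CFU/mL. Incubated 24 h at 37 °C without agitation. Unattached cells washed away, then 0.1% crystal violet staining and A590. Biomass given as % of untreated, with no-bacteria blanks.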

[5] = test system: Pseudomonas aeruginosa; experiment: Antibiofilm activity against Pseudomonas aeruginosa clinical isolate 71 assessed as inhibition of biofilm formation at sub-inhibitory concentration incubated for 24 hrs by crystal violet staining based microtiter plate method; type: functional, organism-based; outline: as §1
[6] = test system: Pseudomonas aeruginosa; experiment: Induction of biofilm degradation of Pseudomonas aeruginosa clinical isolate 24 incubated for 1 hr by crystal violet staining analysis relative to control; type: functional; details: dose 50.0 µM; outline: as §2
[7] = test system: Pseudomonas aeruginosa; experiment: Induction of biofilm degradation of Pseudomonas aeruginosa clinical isolate 53 at sub MIC concentration incubated for 1 hr by crystal violet staining analysis; type: functional; outline: as §2
[8] = test system: Pseudomonas aeruginosa; experiment: Induction of biofilm degradation of Pseudomonas aeruginosa clinical isolate 72 at 50 uM incubated for 1 hr by crystal violet staining analysis relative to control; type: functional; outline: as §2
[9] = test system: Pseudomonas aeruginosa; experiment: Induction of biofilm degradation of Pseudomonas aeruginosa clinical isolate 53 at 50 uM incubated for 1 hr by crystal violet staining analysis relative to control; type: functional; outline: as §2
[10] = test system: Pseudomonas aeruginosa; experiment: Induction of biofilm degradation of Pseudomonas aeruginosa clinical isolate 24 at sub MIC concentration incubated for 1 hr by crystal violet staining analysis; type: functional; outline: as §2
[11] = test system: Pseudomonas aeruginosa; experiment: Inhibition of biofilm formation of Pseudomonas aeruginosa clinical isolate 82 derived from cystic fibrosis patient sputum at 0.09 to 3.12 uM by crystal violet based staining analysis; type: functional, organism-based; details: dose 0.09-3.12 µM; outline: as §3
[12] = test system: Pseudomonas aeruginosa; experiment: Induction of biofilm degradation of Pseudomonas aeruginosa PAO1 at 50 uM incubated for 1 hr by crystal violet staining analysis relative to control; type: functional; outline: as §2
[13] = test system: Pseudomonas aeruginosa; experiment: Induction of biofilm degradation of Pseudomonas aeruginosa clinical isolate 46 at 50 uM incubated for 1 hr by crystal violet staining analysis relative to control; type: functional; outline: as §2
[14] = test system: Pseudomonas aeruginosa; experiment: Antibiofilm activity against Pseudomonas aeruginosa clinical isolate 99 assessed as inhibition of biofilm formation at sub-inhibitory concentration incubated for 24 hrs by crystal violet staining based microtiter plate method; type: functional, organism-based; outline: as §1
[15] = test system: Pseudomonas aeruginosa; experiment: Induction of biofilm degradation of Pseudomonas aeruginosa clinical isolate 82 at 50 uM incubated for 1 hr by crystal violet staining analysis relative to control; type: functional; outline: as §2
[16] = test system: Pseudomonas aeruginosa; experiment: Induction of biofilm degradation of Pseudomonas aeruginosa clinical isolate 71 at 50 uM incubated for 1 hr by crystal violet staining analysis relative to control; type: functional; outline: as §2
[17] = test system: Pseudomonas aeruginosa; experiment: Induction of biofilm degradation of Pseudomonas aeruginosa clinical isolate 995 at 50 uM incubated for 1 hr by crystal violet staining analysis relative to control; type: functional; outline: as §2
[18] = test system: Pseudomonas aeruginosa; experiment: Inhibition of biofilm formation of Pseudomonas aeruginosa PAO1 in patient derived CF-sputum at 0.09 to 3.12 uM by crystal violet based staining analysis; type: functional, organism-based; details: dose 0.09-3.12 µM; outline: as §3
[19] = test system: Pseudomonas aeruginosa; experiment: Antibiofilm activity against Pseudomonas aeruginosa clinical isolate 53 assessed as inhibition of biofilm formation at sub-inhibitory concentration incubated for 24 hrs by crystal violet staining based microtiter plate method; type: functional, organism-based; outline: as §1
[20] = test system: Pseudomonas aeruginosa; experiment: Induction of biofilm degradation of Pseudomonas aeruginosa clinical isolate 251 at 50 uM incubated for 1 hr by crystal violet staining analysis; type: functional; outline: as §2
[21] = test system: Pseudomonas aeruginosa; experiment: Induction of biofilm degradation of Pseudomonas aeruginosa clinical isolate 172 at 50 uM incubated for 1 hr by crystal violet staining analysis relative to control; type: functional; outline: as §2
[22] = test system: Pseudomonas aeruginosa; experiment: Antibiofilm activity against Pseudomonas aeruginosa clinical isolate 24 assessed as inhibition of biofilm formation at sub-inhibitory concentration incubated for 24 hrs by crystal violet staining based microtiter plate method; type: functional, organism-based; outline: as §1
[23] = test system: Pseudomonas aeruginosa; experiment: Inhibition of biofilm formation of Pseudomonas aeruginosa clinical isolate 24 derived from cystic fibrosis patient sputum at 0.78 to 25 uM by crystal violet based staining analysis; type: functional, organism-based; details: dose 0.78-25 µM; outline: as §3
[24] = test system: Pseudomonas aeruginosa; experiment: Induction of biofilm degradation of Pseudomonas aeruginosa clinical isolate 40 at 50 uM incubated for 1 hr by crystal violet staining analysis relative to control; type: functional; outline: as §2
[25] = test system: Pseudomonas aeruginosa; experiment: Antibiofilm activity against Pseudomonas aeruginosa clinical isolate 82 in basal medium 2 at 12.5 to 100 uM incubated for 24 hrs by resazurin staining based microtiter plate method; type: functional, organism-based; details: dose 12.5-100 µM
[26] = test system: Pseudomonas aeruginosa; experiment: Induction of biofilm degradation of Pseudomonas aeruginosa clinical isolate 238 at 50 uM incubated for 1 hr by crystal violet staining analysis relative to control; type: functional; outline: as §2
[27] = test system: Pseudomonas aeruginosa; experiment: Induction of biofilm degradation of Pseudomonas aeruginosa clinical isolate 40 at sub MIC concentration incubated for 1 hr by crystal violet staining analysis; type: functional; outline: as §2
[28] = test system: Pseudomonas aeruginosa; experiment: Induction of biofilm degradation of Pseudomonas aeruginosa clinical isolate 59 at <12.5 uM incubated for 1 hr by crystal violet staining analysis; type: functional; outline: as §2
[29] = test system: Pseudomonas aeruginosa; experiment: Induction of biofilm degradation of Pseudomonas aeruginosa clinical isolate 29 at 50 uM incubated for 1 hr by crystal violet staining analysis relative to control; type: functional; outline: as §2
[30] = test system: Pseudomonas aeruginosa; experiment: Induction of biofilm degradation of Pseudomonas aeruginosa clinical isolate 99 at 50 uM incubated for 1 hr by crystal violet staining analysis relative to control; type: functional; outline: as §2
[31] = test system: Pseudomonas aeruginosa; experiment: Induction of biofilm degradation of Pseudomonas aeruginosa clinical isolate 52 at 50 uM incubated for 1 hr by crystal violet staining analysis relative to control; type: functional; outline: as §2
[32] = test system: Pseudomonas aeruginosa; experiment: Antibiofilm activity against Pseudomonas aeruginosa clinical isolate 46 assessed as inhibition of biofilm formation at sub-inhibitory concentration incubated for 24 hrs by crystal violet staining based microtiter plate method; type: functional, organism-based; outline: as §1
[33] = test system: Pseudomonas aeruginosa; experiment: Induction of biofilm degradation of Pseudomonas aeruginosa clinical isolate 25 at 50 uM incubated for 1 hr by crystal violet staining analysis relative to control; type: functional; outline: as §2
[34] = test system: Pseudomonas aeruginosa; experiment: Antibiofilm activity against Pseudomonas aeruginosa clinical isolate 72 assessed as inhibition of biofilm formation at sub-inhibitory concentration incubated for 24 hrs by crystal violet staining based microtiter plate method; type: functional, organism-based; outline: as §1

With `CC(C)C[C@H](NC(=O)[C@H](CC(C)C)NC(=O)[C@H](CC(C)C)NC(=O)[C@H](CC(C)C)NC(=O)[C@H](CC(C)C)NC(=O)[C@H](CC(C)C)NC(=O)[C@H](CC(C)C)NC(=O)[C@H](CC(C)C)NC(=O)[C@H](CC(C)C)NC(=O)[C@H](CCCCN)NC(=O)[C@H](CCCCN)NC(=O)[C@@H](N)CCCCN)C(=O)N[C@@H](CCCCN)C(=O)N[C@@H](CCCCN)C(=O)N[C@@H](CCCCN)C(N)=O` the inhibition [1] was “Active”, the inhibition [2] was “Active” and the Activity [3] was 60%. For the same compound, the inhibition [4] was “Active”, the inhibition [5] was “Active” and the Activity [6] was 60%. The Activity [7] was “Active”, the Activity [8] was 60% and the Activity [9] was 60%. For the same compound, the Activity [10] was “Active”, the inhibition [11] was “Active” and the Activity [12] was 60%. For the same compound, the Activity [13] was 60%, the inhibition [14] was “Active” and the Activity [15] was 60%. The Activity [16] was 60%, the Activity [17] was 60% and the inhibition [18] was “Active”. The inhibition [19] was “Active”, the Activity [20] was 60% and the Activity [21] was 60%. For the same compound, the inhibition [22] was “Active”, the inhibition [23] was “Active” and the Activity [24] was 60%. For the same compound, the Activity [25] was “Active”, the Activity [26] was 60% and the Activity [27] was “Active”. The Activity [28] was “Active”, the Activity [29] was 60% and the Activity [30] was 60%. The Activity [31] was 60%, the inhibition [32] was “Active” and the Activity [33] was 60%. The inhibition [34] was “Active”.

— ChEMBL document CHEMBL5143722, “Antimicrobial Peptides against Multidrug-Resistant Pseudomonas aeruginosa Biofilm from Cystic Fibrosis Patients” (J Med Chem, 2022)
